Data on 29 compounds can be found in ChEMBL document CHEMBL2176886, “Anti-AIDS agents 90. novel C-28 modified bevirimat analogues as potent HIV maturation inhibitors” (J Med Chem, 2012).

By IC50 is commonly meant the concentration at which inhibition is half-maximal. What is called CC50 is the concentration that lowers cell viability or growth by half. High values mean lower toxicity to the cells, low ones greater toxicity to the cells.

Data set [1] deals with Human immunodeficiency virus 1. As to the kind of experiment: Antiviral activity against HIV1 NL4-3 infected in human MT4 cells assessed as p24 antigen level at 10 uM after 4 days by ELISA. The format is functional, organism-based.
Data set [2] has as its system Human immunodeficiency virus 1. Put plainly: Antiviral activity against HIV1 infected in human TZM-bl cells assessed as reduction of viral entry after 48 hrs by luciferase reporter gene assay. It counts as functional, organism-based. The procedure, abridged: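 Single-round infection of TZM-bl cells (HeLa clone expressing CD4/CCR5 with HIV-1 LTR-driven firefly luciferase) with HIV-1 at 200 TCID50 mixed with test samples. After 48 h, medium was replaced with Bright-Glo reagent and luminescence read. IC50 is the concentration giving 50% RLU reduction versus virus-control wells after background subtraction.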

The nature of data set [3]: Therapeutic index, ratio of CC50 for human MT4 cells to IC50 for HIV-1 NL4-3. It counts as cell-based. The following applies: read-out: Ratio CC50/IC50. The method, boiled down:
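TI calculated as CC50 (mock-infected MT-4 growth, 2 days) divided by IC50 (HIV-1 NL4-3 replication in MT-4 cells, p24 ELISA at day 4).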

Data set [4] deals with Human immunodeficiency virus 1. As to the kind of experiment: Antiviral activity against HIV1 NL4-3 infected in human MT4 cells assessed as p24 antigen level after 4 days by ELISA. It counts as functional, organism-based. Particulars: Human immunodeficiency virus 1, NL4-3, MT4, 96 h. The method, boiled down: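 MT-4 cells infected with HIV-1 NL4-3 variants at MOI 0.01; supernatants harvested day 4 post-infection for p24 antigen capture ELISA. IC50 is the concentration inhibiting replication by 50%; values are averages of at least three separate experiments.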
(An ELISA detects its analyte on a solid surface through an enzyme-linked reagent.)

The test system of another data set is MT4. Put plainly: Cytotoxicity against human MT4 cells after 2 days. The format is cell-based. The following applies: mt4, 48 h.
The subject of data set [5] is Human immunodeficiency virus 1. As to the kind of experiment: Antiviral activity against HIV1 infected in human TZM-bl cells assessed as reduction of viral […] after 48 hrs by luciferase reporter gene assay. It counts as functional, organism-based. The method, boiled down: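 Single-round infection of TZM-bl cells (HeLa clone expressing CD4 and CCR5, HIV-1 LTR-driven firefly luciferase) with HIV-1 at 200 TCID50 mixed with samples. Luminescence read after 48 h. IC50 is the concentration giving 50% lower RLU than virus control wells, after subtracting background RLU.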
(In a reporter assay the amount or activity of a reporter protein is the signal.)

The source made the active and inactive calls. No cut-off for these calls is given here.

Take `C=C(C)[C@@H]1CC[C@]2(C(=O)OCOCCOC)CC[C@]3(C)[C@H](CC[C@@H]4[C@@]5(C)CC[C@H](O)C(C)(C)[C@@H]5CC[C@]43C)[C@@H]12`: the result in data set [1] and in data set [2] was inactive.
For `C=C(C)[C@@H]1CC[C@]2(C(=O)N3CCC(CCCC(=O)N4CCOCC4)CC3)CC[C@]3(C)[C@H](CC[C@@H]4[C@@]5(C)CC[C@H](OC(=O)CC(C)(C)C(=O)O)C(C)(C)[C@@H]5CC[C@]43C)[C@@H]12`, the outcome in data set [2] was inactive. For the same compound, in data set [3], the selectivity ratio was found to be 156. Moreover, the IC50 in data set [4] was determined as 0.07 µM. For the same compound, the 50% cytotoxic concentration (CC50) in the data set with MT4 was determined as 10.9 µM.
Turning to `C=C(C)[C@@H]1CC[C@]2(C(=O)N3CCC(CCCC(=O)NC)CC3)CC[C@]3(C)[C@H](CC[C@@H]4[C@@]5(C)CC[C@H](O)C(C)(C)[C@@H]5CC[C@]43C)[C@@H]12`, the result in data set [1] and in data set [2] was inactive.
On to `C=C(C)[C@@H]1CC[C@]2(C(=O)O)CC[C@]3(C)[C@H](CC[C@@H]4[C@@]5(C)CC[C@H](O)C(C)(C)[C@@H]5CC[C@]43C)[C@@H]12`, for which the outcome in data set [2] was Active.
In the case of `C=C(C)[C@@H]1CC[C@]2(C(=O)OCOC)CC[C@]3(C)[C@H](CC[C@@H]4[C@@]5(C)CC[C@H](OC(=O)CC(C)(C)C(=O)O)C(C)(C)[C@@H]5CC[C@]43C)[C@@H]12`, in data set [2], the result was inactive. For the same compound, the selectivity ratio in data set [3] was 70.9. The IC50 in data set [4] turned out to be 0.17 µM. In addition, the midpoint of cytotoxicity in the data set with MT4, the CC50, lay at 12.4 µM.
In the case of `C=C(C)[C@@H]1CC[C@]2(C(=O)OCCCc3ccccc3)CC[C@]3(C)[C@H](CC[C@@H]4[C@@]5(C)CC[C@H](O)C(C)(C)[C@@H]5CC[C@]43C)[C@@H]12`, the outcome in data set [1] and in data set [2] was inactive.
For `C=C(C)[C@@H]1CC[C@]2(C(=O)OCCCCCCCC)CC[C@]3(C)[C@H](CC[C@@H]4[C@@]5(C)CC[C@H](OC(=O)CC(C)(C)C(=O)O)C(C)(C)[C@@H]5CC[C@]43C)[C@@H]12`, the outcome in data set [1] and in data set [2] was inactive.
With `C=C(C)[C@@H]1CC[C@]2(C(=O)OCOC)CC[C@]3(C)[C@H](CC[C@@H]4[C@@]5(C)CC[C@H](OCOC)C(C)(C)[C@@H]5CC[C@]43C)[C@@H]12`, the outcome in data set [1] and in data set [2] was inactive.
Consider `C=C(C)[C@@H]1CC[C@]2(C(=O)OCCC)CC[C@]3(C)[C@H](CC[C@@H]4[C@@]5(C)CC[C@H](O)C(C)(C)[C@@H]5CC[C@]43C)[C@@H]12`, for which the outcome in data set [1] and in data set [2] was inactive. For the same compound, in data set [5], the result was Active.
Take `C=C(C)[C@@H]1CC[C@]2(C(=O)OCOCCOC)CC[C@]3(C)[C@H](CC[C@@H]4[C@@]5(C)CC[C@H](OCOCCOC)C(C)(C)[C@@H]5CC[C@]43C)[C@@H]12`: the outcome in data set [1] and in data set [2] was inactive.
With `C=C(C)[C@@H]1CC[C@]2(C(=O)OCOC)CC[C@]3(C)[C@H](CC[C@@H]4[C@@]5(C)CC[C@H](O)C(C)(C)[C@@H]5CC[C@]43C)[C@@H]12`, the result in data set [1] and in data set [2] was inactive.
For the compound `C=C(C)[C@@H]1CC[C@]2(C(=O)OCCOCCOCCOCCOC(=O)CC(C)(C)C(=O)O)CC[C@]3(C)[C@H](CC[C@@H]4[C@@]5(C)CC[C@H](OC(=O)CC(C)(C)C(=O)O)C(C)(C)[C@@H]5CC[C@]43C)[C@@H]12`, the result in data set [2] was inactive. The selectivity ratio in data set [3] worked out at 111. Further, in data set [4], the IC50 was 0.079 µM. The compound further came in with a CC50 with MT4 of 8.9 µM.
`C=C(C)[C@@H]1CC[C@]2(C(=O)N3CCN(CCCC(=O)O)CC3)CC[C@]3(C)[C@H](CC[C@@H]4[C@@]5(C)CC[C@H](O)C(C)(C)[C@@H]5CC[C@]43C)[C@@H]12`: the result in data set [1] and in data set [2] was inactive.
As for `C=C(C)[C@@H]1CC[C@]2(C(=O)N3CCC(CCCC(=O)N4CCOCC4)CC3)CC[C@]3(C)[C@H](CC[C@@H]4[C@@]5(C)CC[C@H](O)C(C)(C)[C@@H]5CC[C@]43C)[C@@H]12`, the result in data set [1] and in data set [2] was inactive.
Take `C=C(C)[C@@H]1CC[C@]2(C(=O)N3CCN(CCCCC(=O)O)CC3)CC[C@]3(C)[C@H](CC[C@@H]4[C@@]5(C)CC[C@H](O)C(C)(C)[C@@H]5CC[C@]43C)[C@@H]12`: the result in data set [1] and in data set [2] was inactive.
`C=C(C)[C@@H]1CC[C@]2(C(=O)N3CCC(CCCC(=O)NCCCN4CCOCC4)CC3)CC[C@]3(C)[C@H](CC[C@@H]4[C@@]5(C)CC[C@H](O)C(C)(C)[C@@H]5CC[C@]43C)[C@@H]12`: the result in data set [1] and in data set [2] was inactive.
On to `C=C(C)[C@@H]1CC[C@]2(C(=O)O)CC[C@]3(C)[C@H](CC[C@@H]4[C@@]5(C)CC[C@H](OCOCCOC)C(C)(C)[C@@H]5CC[C@]43C)[C@@H]12`, for which the outcome in data set [1] and in data set [2] was inactive.
As for `C=C(C)[C@@H]1CC[C@]2(C(=O)OCCCCCCCC)CC[C@]3(C)[C@H](CC[C@@H]4[C@@]5(C)CC[C@H](O)C(C)(C)[C@@H]5CC[C@]43C)[C@@H]12`, the result in data set [1] and in data set [2] was inactive.
Take `C=C(C)[C@@H]1CC[C@]2(C(=O)O)CC[C@]3(C)[C@H](CC[C@@H]4[C@@]5(C)CC[C@H](OCOC)C(C)(C)[C@@H]5CC[C@]43C)[C@@H]12`: the result in data set [1] and in data set [2] was inactive.
Regarding `C=C(C)[C@@H]1CC[C@]2(C(=O)OCCOCCOCCOCCO)CC[C@]3(C)[C@H](CC[C@@H]4[C@@]5(C)CC[C@H](O)C(C)(C)[C@@H]5CC[C@]43C)[C@@H]12`, the outcome in data set [1] and in data set [2] was inactive.
As for `C=C(C)[C@@H]1CC[C@]2(C(=O)ON3C(=O)CCC3=O)CC[C@]3(C)[C@H](CC[C@@H]4[C@@]5(C)CC[C@H](O)C(C)(C)[C@@H]5CC[C@]43C)[C@@H]12`, the outcome in data set [1] and in data set [2] was inactive.
With `C=C(C)[C@@H]1CC[C@]2(C(=O)N3CCC(CCCC(=O)NCCN4CCOCC4)CC3)CC[C@]3(C)[C@H](CC[C@@H]4[C@@]5(C)CC[C@H](O)C(C)(C)[C@@H]5CC[C@]43C)[C@@H]12`, the outcome in data set [1] and in data set [2] was inactive.
As for `C=C(C)[C@@H]1CC[C@]2(C(=O)OCCCCCC)CC[C@]3(C)[C@H](CC[C@@H]4[C@@]5(C)CC[C@H](O)C(C)(C)[C@@H]5CC[C@]43C)[C@@H]12`, the result in data set [1] and in data set [2] was inactive. Further, in data set [5], the outcome was Active.
Turning to `C=C(C)[C@@H]1CC[C@]2(C(=O)OCCCCCC(=O)OCC)CC[C@]3(C)[C@H](CC[C@@H]4[C@@]5(C)CC[C@H](O)C(C)(C)[C@@H]5CC[C@]43C)[C@@H]12`, the outcome in data set [1] and in data set [2] was inactive.
On to `C=C(C)[C@@H]1CC[C@]2(C(=O)OCc3cn([C@H]4C[C@H](n5cc(C)c(=O)[nH]c5=O)O[C@@H]4CO)nn3)CC[C@]3(C)[C@H](CC[C@@H]4[C@@]5(C)CC[C@H](OC(=O)CC(C)(C)C(=O)O)C(C)(C)[C@@H]5CC[C@]43C)[C@@H]12`, for which the result in data set [2] was inactive. Also, the selectivity ratio in data set [3] was 101. Moreover, the IC50 in data set [4] amounted to 0.1 µM. The compound further had a CC50 in the data set on MT4 of 11 µM.
Taken in the same sequence, the figures for `C=C(C)[C@@H]1CC[C@]2(C(=O)N3CCC(CCCC(=O)NC)CC3)CC[C@]3(C)[C@H](CC[C@@H]4[C@@]5(C)CC[C@H](OC(=O)CC(C)(C)C(=O)O)C(C)(C)[C@@H]5CC[C@]43C)[C@@H]12` were “inactive”, above 55.5, 0.24 µM and above 13.3 µM.
As for `C#CCOC(=O)[C@]12CC[C@@H](C(=C)C)[C@@H]1[C@H]1CC[C@@H]3[C@@]4(C)CC[C@H](O)C(C)(C)[C@@H]4CC[C@@]3(C)[C@]1(C)CC2`, the outcome in data set [1] and in data set [2] was inactive.
Consider `C=C(C)[C@@H]1CC[C@]2(C(=O)ON3C(=O)CCC3=O)CC[C@]3(C)[C@H](CC[C@@H]4[C@@]5(C)CC[C@H](OC(=O)CC(C)(C)C(=O)O)C(C)(C)[C@@H]5CC[C@]43C)[C@@H]12`, for which the result in data set [2] was inactive. In addition, the selectivity ratio in data set [3] is 86.2. In data set [4], the IC50 turned out to be 0.13 µM. Also, the cytotoxic concentration (CC50) in the data set with MT4 was 11 µM.
Turning to `C#CCOC(=O)[C@]12CC[C@@H](C(=C)C)[C@@H]1[C@H]1CC[C@@H]3[C@@]4(C)CC[C@H](OC(=O)CC(C)(C)C(=O)O)C(C)(C)[C@@H]4CC[C@@]3(C)[C@]1(C)CC2`, the result in data set [2] was inactive. The selectivity ratio in data set [3] is 226. In addition, in data set [4], the IC50 is 0.067 µM. The same compound had a cytotoxic concentration (CC50) in the data set on MT4 of 15.3 µM.
